Reference: ChEMBL document CHEMBL4316616, “Efficacy of TLR7 agonistic imidazoquinoline as immunochemotherapeutic agent against P. Berghei ANKA infected rodent host” (Bioorg Med Chem Lett, 2019)
Activity calls are given as the source filed them. No cut-off for these calls is given here.

How the values were obtained:
Plasmodium berghei [1] = experiment: Antiparasitic activity against Plasmodium berghei ANKA infected in Laca mouse assessed as reduction in CD3+ cell level in brain at 10 ug, ip co-administered with chloroquine for 4 days measured on day 21 by flow cytometry; type: functional, organism-based
[2] = Toxicity in Laca mouse infected with Plasmodium berghei ANKA assessed as death at 10 ug, ip administered for 4 days measured on day 15; type: organism-based; details: in vivo, 96 h
Outline: (§1)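 Six mice per group received 1x10⁶ parasitized RBCs (P. berghei ANKA) i.p. on D0. TLR7 agonist was given i.p., 0.2 mL/mouse, daily D0–D3. PBS-treated infected and uninfected groups served as controls. Survival was monitored alongside parasitemia from Giemsa-stained thin blood smears.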

Plasmodium berghei [3] = experiment: Antiparasitic activity against Plasmodium berghei ANKA infected in Laca mouse assessed as increase in serum IL-12 level at 10 ug, ip co-administered with chloroquine for 4 days measured on day 10 by sandwich ELISA; type: functional, organism-based
Plasmodium berghei [4] = experiment: Antiparasitic activity against Plasmodium berghei ANKA infected in Laca mouse assessed as reduction in CD4+ cell level in brain at 10 ug, ip co-administered with chloroquine for 4 days measured on day 21 by flow cytometry; type: functional, organism-based
Plasmodium berghei [5] = experiment: Antiparasitic activity against Plasmodium berghei ANKA infected in Laca mouse assessed as increase in CD3+ cell level in spleen at 10 ug, ip co-administered with chloroquine for 4 days measured on day 10 by flow cytometry; type: functional, organism-based
Plasmodium berghei [6] = experiment: Antiparasitic activity against Plasmodium berghei ANKA infected in Laca mouse assessed as reduction in CD3+ cell level in brain at 10 ug, ip co-administered with chloroquine for 4 days measured on day 10 by flow cytometry; type: functional, organism-based
Plasmodium berghei [7] = experiment: Antiparasitic activity against Plasmodium berghei ANKA infected in Laca mouse assessed as decrease in serum TNFalpha level at 10 ug, ip administered for 4 days measured on day 10 by sandwich ELISA; type: functional, organism-based
Plasmodium berghei [8] = experiment: Antiparasitic activity against Plasmodium berghei ANKA infected in Laca mouse assessed as increase in IFN-gamma level in serum at 10 ug, ip administered for 4 days measured on day 10 by sandwich ELISA
Plasmodium berghei [9] = experiment: Antiparasitic activity against Plasmodium berghei ANKA infected in Laca mouse assessed as reduction in CD8+ cell level in brain at 10 ug, ip administered for 4 days measured on day 10 by flow cytometry; type: functional, organism-based
Plasmodium berghei [10] = experiment: Antiparasitic activity against Plasmodium berghei ANKA infected in Laca mouse assessed as increase in serum IL-27 level at 10 ug, ip administered for 4 days measured on day 10 by sandwich ELISA; type: functional, organism-based
Plasmodium berghei [11] = experiment: Antiparasitic activity against Plasmodium berghei ANKA infected in Laca mouse assessed as decrease in serum TNFalpha level at 10 ug, ip co-administered with chloroquine for 4 days measured on day 10 by sandwich ELISA; type: functional, organism-based
Plasmodium berghei [12] = experiment: Antiparasitic activity against Plasmodium berghei ANKA infected in Laca mouse assessed as change in Treg cell level in spleen at 10 ug, ip co-administered with chloroquine for 4 days measured on day 10 and 21 by flow cytometry; type: functional, organism-based
Plasmodium berghei [13] = experiment: Antiparasitic activity against Plasmodium berghei ANKA infected in Laca mouse assessed as reduction in CD4+ cell level in brain at 10 ug, ip administered for 4 days measured on day 10 and 21 by flow cytometry; type: functional, organism-based
Plasmodium berghei [14] = experiment: Antiparasitic activity against Plasmodium berghei ANKA infected in Laca mouse assessed as reduction in parasitemia at 10 ug, ip co-administered with chloroquine for 4 days measured on day 25 by Giemsa-staining based assay; type: functional, organism-based
[15] = Toxicity in Laca mouse infected with Plasmodium berghei ANKA assessed as death at 10 ug, ip co-treated with chloroquine for 4 days measured on day 30; type: organism-based; details: in vivo, 96 h
Outline: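 Mice (6/group) were infected i.p. with 1x10⁶ P. berghei ANKA parasitized RBCs on D0. TLR7 agonist was given i.p. plus chloroquine 10 mg/kg orally (0.2 mL/mouse each), daily D0–D3. Survival and parasitemia (Giemsa-stained thin blood smears of individual mice) were followed for about one month.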

Plasmodium berghei [16] = experiment: Antiparasitic activity against Plasmodium berghei ANKA infected in Laca mouse assessed as reduction in CD3+ cell level in brain at 10 ug, ip administered for 4 days measured on day 10 by flow cytometry; type: functional, organism-based
Plasmodium berghei [17] = experiment: Antiparasitic activity against Plasmodium berghei ANKA infected in Laca mouse assessed as parasitemia at 10 ug, ip co-administered with chloroquine for 4 days measured on day 30 by Giemsa-staining based assay; type: functional
Plasmodium berghei [18] = experiment: Antiparasitic activity against Plasmodium berghei ANKA infected in Laca mouse assessed as reduction in parasitemia at 10 ug, ip administered for 4 days measured on day 9 by Giemsa-staining based assay; type: functional, organism-based
Plasmodium berghei [19] = experiment: Antiparasitic activity against Plasmodium berghei ANKA infected in Laca mouse assessed as parasitemia at 10 ug, ip administered for 4 days measured on day 7 by Giemsa-staining based assay; type: functional
Plasmodium berghei [20] = experiment: Antiparasitic activity against Plasmodium berghei ANKA infected in Laca mouse assessed as reduction in CD8+ cell level in brain at 10 ug, ip co-administered with chloroquine for 4 days measured on day 10 by flow cytometry; type: functional, organism-based
Plasmodium berghei [21] = experiment: Antiparasitic activity against Plasmodium berghei ANKA infected in Laca mouse assessed as increase in Treg cell level in spleen at 10 ug, ip administered for 4 days measured on day 10 and 21 by flow cytometry; type: functional, organism-based
Plasmodium berghei [22] = experiment: Antiparasitic activity against Plasmodium berghei ANKA infected in Laca mouse assessed as increase in IFN-gamma level in serum at 10 ug, ip co-administered with chloroquine for 4 days measured on day 10 by sandwich ELISA
[23] = Toxicity in Laca mouse infected with Plasmodium berghei ANKA assessed as death at 10 ug, ip administered for 4 days measured on day 9; type: organism-based; details: in vivo, 96 h; outline: as §1
Plasmodium berghei [24] = experiment: Antiparasitic activity against Plasmodium berghei ANKA infected in Laca mouse assessed as decrease in Treg cell level in brain at 10 ug, ip co-administered with chloroquine for 4 days measured on day 10 by flow cytometry
[25] = Toxicity in Laca mouse infected with Plasmodium berghei ANKA assessed as body weight loss at 10 ug, ip administered for 4 days; type: organism-based; details: in vivo, 96 h
Plasmodium berghei [26] = experiment: Antiparasitic activity against Plasmodium berghei ANKA infected in Laca mouse assessed as reduction in parasitemia at 10 ug, ip co-administered with chloroquine for 4 days measured on day 23 by Giemsa-staining based assay; type: functional, organism-based
Plasmodium berghei [27] = experiment: Antiparasitic activity against Plasmodium berghei ANKA infected in Laca mouse assessed as increase in serum IL-27 level at 10 ug, ip co-administered with chloroquine for 4 days measured on day 10 by sandwich ELISA; type: functional, organism-based
[28] = Toxicity in Laca mouse infected with Plasmodium berghei ANKA assessed as death at 10 ug, ip co-treated with chloroquine for 4 days measured on day 30; details: in vivo, 96 h
Plasmodium berghei [29] = experiment: Antiparasitic activity against Plasmodium berghei ANKA infected in Laca mouse assessed as increase in serum IL-10 level at 10 ug, ip co-administered with chloroquine for 4 days measured on day 10 by sandwich ELISA; type: functional, organism-based
Plasmodium berghei [30] = experiment: Antiparasitic activity against Plasmodium berghei ANKA infected in Laca mouse assessed as increase in serum IL-10 level at 10 ug, ip administered for 4 days measured on day 10 by sandwich ELISA; type: functional, organism-based
Plasmodium berghei [31] = experiment: Antiparasitic activity against Plasmodium berghei ANKA infected in Laca mouse assessed as increase in Treg cell level in spleen at 10 ug, ip co-administered with chloroquine for 4 days measured on day 21 by flow cytometry; type: functional, organism-based
[32] = Toxicity in Laca mouse infected with Plasmodium berghei ANKA assessed as death at 10 ug, ip administered for 4 days measured on day 10 and 21; type: organism-based; details: in vivo, 96 h; outline: as §1
Plasmodium berghei [33] = experiment: Antiparasitic activity against Plasmodium berghei ANKA infected in Laca mouse assessed as increase in Treg cell level in brain at 10 ug, ip co-administered with chloroquine for 4 days measured on day 21 by flow cytometry; type: functional, organism-based
[34] = Toxicity in Laca mouse infected with Plasmodium berghei ANKA assessed as death at 10 ug, ip co-treated with chloroquine for 4 days measured on day 30; details: in vivo, 96 h; remark: listed apart in the source
Plasmodium berghei [35] = experiment: Antiparasitic activity against Plasmodium berghei ANKA infected in Laca mouse assessed as reduction in CD4+ cell level in brain at 10 ug, ip co-administered with chloroquine for 4 days measured on day 10 and 21 by flow cytometry; type: functional, organism-based
Plasmodium berghei [36] = experiment: Antiparasitic activity against Plasmodium berghei ANKA infected in Laca mouse assessed as increase in serum IL-12 level at 10 ug, ip administered for 4 days measured on day 10 by sandwich ELISA; type: functional, organism-based
Plasmodium berghei [37] = experiment: Antiparasitic activity against Plasmodium berghei ANKA infected in Laca mouse assessed as reduction in CD8+ cell level in brain at 10 ug, ip co-administered with chloroquine for 4 days measured on day 21 by flow cytometry; type: functional, organism-based
Plasmodium berghei [38] = experiment: Antiparasitic activity against Plasmodium berghei ANKA infected in Laca mouse assessed as increase in Treg cell level in brain at 10 ug, ip administered for 4 days measured on day 10 by flow cytometry; type: functional, organism-based
Plasmodium berghei [39] = experiment: Antiparasitic activity against Plasmodium berghei ANKA infected in Laca mouse assessed as increase in CD3+ cell level in spleen at 10 ug, ip administered for 4 days measured on day 10 by flow cytometry; type: functional, organism-based

Compound: CCCCc1nc2c(N)nc3ccccc3c2n1Cc1ccccc1
- Activity (Plasmodium berghei [1]): inactive
- Activity [2]: Toxic
- Activity (Plasmodium berghei [3]): Active
- Activity (Plasmodium berghei [4]): inactive
- Activity (Plasmodium berghei [5]): Active
- Activity (Plasmodium berghei [6]): Active
- Activity (Plasmodium berghei [7]): Active
- Activity (Plasmodium berghei [8]): Active
- Activity (Plasmodium berghei [9]): Active
- Activity (Plasmodium berghei [10]): Active
- Activity (Plasmodium berghei [11]): Active
- Activity (Plasmodium berghei [12]): Active
- Activity (Plasmodium berghei [13]): Active
- Activity (Plasmodium berghei [14]): inactive
- Activity [15]: Toxic
- Activity (Plasmodium berghei [16]): Active
- Activity (Plasmodium berghei [17]): 11.65%
- Activity (Plasmodium berghei [18]): Active
- Activity (Plasmodium berghei [19]): 5.7%
- Activity (Plasmodium berghei [20]): Active
- Activity (Plasmodium berghei [21]): Active
- Activity (Plasmodium berghei [22]): Active
- Activity [23]: Toxic
- Activity (Plasmodium berghei [24]): Active
- Activity [25]: Toxic
- Activity (Plasmodium berghei [26]): Active
- Activity (Plasmodium berghei [27]): Active
- Activity [28]: Toxic
- Activity (Plasmodium berghei [29]): Active
- Activity (Plasmodium berghei [30]): Active
- Activity (Plasmodium berghei [31]): Active
- Activity [32]: Toxic
- Activity (Plasmodium berghei [33]): Active
- Activity [34]: Toxic
- Activity (Plasmodium berghei [35]): Active
- Activity (Plasmodium berghei [36]): Active
- Activity (Plasmodium berghei [37]): inactive
- Activity (Plasmodium berghei [38]): Active
- Activity (Plasmodium berghei [39]): Active
